The source of these data is ChEMBL document CHEMBL3526089, “Selective mechanism-based inactivation of CYP3A4 by CYP3cide (PF-04981517) and its utility as an in vitro tool for delineating the relative roles of CYP3A4 versus CYP3A5 in the metabolism of drugs” (Drug Metab Dispos, 2012).

Type in all cases: ADME
One series relates to CYP3A5*1/*1. Nature of the series: Time dependent inhibition of CYP3A5*1/*1 in human liver microsomes assessed as midazolam 1'-hydroxylase activity at 0.56 uM after 10 mins by dilution method. The following applies: liver microsomes (CYP3A5*1/*1 genotype), probe midazolam (1'-hydroxylation). The method, boiled down: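 Genotyped individual HLMs (0.1 mg/ml) preincubated at 37°C with CYP3cide (0–1.3 μM; 10 min in the two-donor study, 5 min in the 30-donor study), with or without 1.3 mM NADPH (N=3). Mixture diluted 20-fold into 23 μM midazolam for 6 min. 1'-OH-midazolam measured. Readout: % of vehicle/no-NADPH control activity.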
On the technique in general: Liver microsomes are vesicles of endoplasmic reticulum, rich in cytochrome P450 enzymes.

In another series the target is Cytochrome P450 2B6 (Homo sapiens, UniProt P20813). As to the kind of experiment: Reversible inhibition of human CYP2B6 bupropion hydroxylase activity. An outline of the steps:
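Reversible IC50 with pooled HLM or recombinant CYP3A7 (with POR and b5), protein 0.010–0.10 mg/ml depending on isoform. Probe substrate at its experimentally derived KM. Metabolite formation measured by LC/MS/MS. IC50 determinations run in duplicate.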

In series [1] the target is T1, Cytochrome P450 3A4 (Homo sapiens, UniProt P08684). As to the kind of experiment: Drug metabolism assessed as human recombinant CYP3A4 in presence of human P450 oxidoreductase and b5-mediated 1-((3S)-1-(1-methyl-3-(1-methyl-5-p-tolyl-1H-pyrazol-4-yl)-1H-pyrazolo[3,4-d]pyrimidin-4-yl)pyrrolidin-3-yl)-2,3,4,5-tetrahydropyridinium formation at 10 uM by HPLC-MS analysis in presence of NADPH. The following applies: recombinant enzyme. An outline of the steps: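 Recombinant CYP3A4 or CYP3A5 (50 pmol/ml final) added, without preincubation, to 10 µM CYP3cide with NADPH (final 1 mM) in 100 mM phosphate pH 7.4. Trapping incubations also held 200 µM KCN or 5 mM GSH (final). Incubated 1 h at 37°C, quenched with acetonitrile, dried, reconstituted. Metabolites analysed by LC/Orbitrap ESI-MS.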

Another series deals with Cytochrome P450 3A5 (Homo sapiens, UniProt P20815). Nature of the series: Reversible inhibition of midazolam 1'-hydroxylase activity of human recombinant CYP3A5 harboring human P450 oxidoreductase and b5. The method, boiled down:
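Recombinant CYP3A5 expressed in baculovirus, with P450 oxidoreductase and cytochrome b5 (P450:POR:b5 1:13:7). Enzyme at 0.010 mg/ml for midazolam 1'-hydroxylase and 0.020 mg/ml for testosterone 6β-hydroxylase. Each substrate at its experimentally derived KM. IC50 determined in duplicate.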

The target in a further series is CYP1A2 (Homo sapiens, UniProt P05177). As to the kind of experiment: Time dependent inhibition of human CYP1A2 phenacetin O-deethylase activity assessed as decrease in enzyme activity at 100 uM preincubated for 30 mins by IC25-shift assay. The following applies: probe phenacetin (O-deethylation). The method, boiled down: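 IC25-shift assay. Pooled HLMs or recombinant CYP3A4/3A5/3A7 were preincubated 30 min at 37°C with CYP3cide, with or without NADPH (1.3 mM) (N=2). Mixture diluted 10-fold into probe substrate (~KM) at 37°C. Metabolites analysed by LC/MS/MS. Readout: % decrease in activity vs control.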

The nature of series [2]: Inhibition of CYP3A5*3/*3 in 5 mg/ml of human liver microsomes assessed as midazolam 1'-hydroxylase activity at 13 uM after 10 mins.
Series [3] has as its target T1, Cytochrome P450 3A4. As to the kind of experiment: Reversible inhibition of testosterone 6beta-hydroxylase activity of human recombinant CYP3A4 in presence of human P450 oxidoreductase and b5. The method, boiled down:
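IC50 was measured with baculovirus-expressed CYP3A4 plus POR and cytochrome b5 (P450:reductase:b5 1:5:7), with substrate at its experimentally derived KM, in duplicate. Enzyme was 0.010 mg/ml for midazolam 1'-hydroxylation and 0.020 mg/ml for testosterone 6β-hydroxylation.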

T1 sequence (P08684 whole entry): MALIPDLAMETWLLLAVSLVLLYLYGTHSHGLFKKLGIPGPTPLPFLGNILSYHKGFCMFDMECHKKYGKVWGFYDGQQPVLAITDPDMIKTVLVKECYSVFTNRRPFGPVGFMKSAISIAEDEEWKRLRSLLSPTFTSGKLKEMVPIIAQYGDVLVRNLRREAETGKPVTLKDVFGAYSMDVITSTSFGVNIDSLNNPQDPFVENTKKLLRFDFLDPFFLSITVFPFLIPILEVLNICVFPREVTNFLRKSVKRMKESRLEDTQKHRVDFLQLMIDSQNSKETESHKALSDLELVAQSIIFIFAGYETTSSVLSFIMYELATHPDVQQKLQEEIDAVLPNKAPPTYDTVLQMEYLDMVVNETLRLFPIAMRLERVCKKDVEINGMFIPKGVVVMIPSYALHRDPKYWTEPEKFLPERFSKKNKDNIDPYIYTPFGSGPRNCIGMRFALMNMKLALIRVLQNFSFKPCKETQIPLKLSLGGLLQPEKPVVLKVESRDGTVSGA
Sequence of Cytochrome P450 3A5 (P20815 whole entry): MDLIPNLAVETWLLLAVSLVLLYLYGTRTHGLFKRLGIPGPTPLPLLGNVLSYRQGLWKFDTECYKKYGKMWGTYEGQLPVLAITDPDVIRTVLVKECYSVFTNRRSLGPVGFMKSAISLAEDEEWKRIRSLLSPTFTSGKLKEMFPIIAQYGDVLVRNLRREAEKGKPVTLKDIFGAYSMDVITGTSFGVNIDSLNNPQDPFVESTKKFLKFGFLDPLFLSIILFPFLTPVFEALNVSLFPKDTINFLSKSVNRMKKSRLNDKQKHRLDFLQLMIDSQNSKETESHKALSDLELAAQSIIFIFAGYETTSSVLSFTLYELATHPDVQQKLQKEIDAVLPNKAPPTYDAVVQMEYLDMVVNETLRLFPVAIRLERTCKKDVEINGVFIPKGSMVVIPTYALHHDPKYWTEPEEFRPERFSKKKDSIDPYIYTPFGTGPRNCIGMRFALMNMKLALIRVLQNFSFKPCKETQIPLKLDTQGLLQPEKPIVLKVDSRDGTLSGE
Sequence of CYP1A2 (P05177 whole entry): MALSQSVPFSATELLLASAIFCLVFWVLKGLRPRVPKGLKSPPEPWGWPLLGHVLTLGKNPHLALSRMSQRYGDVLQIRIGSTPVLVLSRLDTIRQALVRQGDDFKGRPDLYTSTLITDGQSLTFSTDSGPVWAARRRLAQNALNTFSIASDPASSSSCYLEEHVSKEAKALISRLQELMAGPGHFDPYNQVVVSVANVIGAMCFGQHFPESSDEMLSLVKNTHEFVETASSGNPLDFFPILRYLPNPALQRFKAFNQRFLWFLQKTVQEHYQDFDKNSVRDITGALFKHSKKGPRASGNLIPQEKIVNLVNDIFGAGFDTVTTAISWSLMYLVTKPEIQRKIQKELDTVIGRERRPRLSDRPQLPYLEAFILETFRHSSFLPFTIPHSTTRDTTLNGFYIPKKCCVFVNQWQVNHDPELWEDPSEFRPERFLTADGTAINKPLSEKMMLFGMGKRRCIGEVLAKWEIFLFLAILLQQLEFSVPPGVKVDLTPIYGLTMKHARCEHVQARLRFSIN
Sequence of Cytochrome P450 2B6 (P20813 whole entry, canonical isoform): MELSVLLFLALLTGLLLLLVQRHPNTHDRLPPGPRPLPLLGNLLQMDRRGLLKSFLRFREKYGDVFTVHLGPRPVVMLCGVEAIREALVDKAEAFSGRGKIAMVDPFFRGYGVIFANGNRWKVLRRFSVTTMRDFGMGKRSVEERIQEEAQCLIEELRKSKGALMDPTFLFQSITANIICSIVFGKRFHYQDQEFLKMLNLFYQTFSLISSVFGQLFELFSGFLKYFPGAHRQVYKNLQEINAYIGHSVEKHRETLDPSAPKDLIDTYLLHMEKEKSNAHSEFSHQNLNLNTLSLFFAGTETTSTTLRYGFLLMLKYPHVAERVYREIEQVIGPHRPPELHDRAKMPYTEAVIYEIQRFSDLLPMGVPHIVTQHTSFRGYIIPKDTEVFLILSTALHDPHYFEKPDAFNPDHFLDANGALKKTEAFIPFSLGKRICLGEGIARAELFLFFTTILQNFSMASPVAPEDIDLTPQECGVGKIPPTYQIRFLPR

With `Cc1ccc(-c2c(-c3nn(C)c4ncnc(N5CC[C@H](N6CCCCC6)C5)c34)cnn2C)cc1`, the inhibition – broadly, the share of the control response that was lost under treatment – at 10 min, 0.56 µM in the series with CYP3A5*1/*1 worked out at 0.4%. In addition, the IC50 – broadly, the point on the concentration scale where inhibition reaches its midpoint – was determined as 88 µM on Cytochrome P450 2B6, 17 µM at Cytochrome P450 3A5 and 0.69 µM at Cytochrome P450 3A4 [3]. In addition, the Drug metabolism entry at Cytochrome P450 3A4 [1] is recorded as “metabolite_detected”. Besides, the inhibition at 30 min, 100 µM on CYP1A2 amounted to 17%. In series [2], the “inhibition (INH)” value is “Active”.
